ChEMBL document CHEMBL1122189, “Preliminary studies of mesoionic 3-(substituted-aryl)-psi-oxatriazoles as potential antihypertensive agents” (1982)

What was measured:
Rattus norvegicus [1] = test: Hypotensive response (systolic blood pressure) was determined at 30 minutes for a dose of 10 mg/kg administered and 1 mL of corn oil in rat; assay type: functional, Artery
Summary of the method: (§1)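 Male Sprague–Dawley rats (250-350 g), femoral artery cannulated under sodium pentobarbital (35 mg/kg ip), restrained supine. Heparin–saline injected into the cannula before recording. Single oral gavage dose in corn oil. Systolic and diastolic pressure taken 30 min after dosing, given as mean (±SE) percent decrease from base line, base line being pressure of animals given 1 mL corn oil.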

Rattus norvegicus [2] = test: Hypotensive response (diastolic blood pressure) was determined at 30 minutes for a dose 10 mg/kg administered and 1 mL of corn oil in rat; assay type: functional, Artery; summary of the method: as §1
Rattus norvegicus [3] = test: Hypotensive response for decrease in blood pressure was determined for a dose 45 mg/kg of in rat; assay type: functional
Summary of the method: (§2)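 Male Sprague–Dawley rats (250-350 g), femoral artery cannulated under sodium pentobarbital (35 mg/kg ip); pressure recorded by transducer after recovery from anesthesia. Oral gavage in under 1 mL corn oil, doses 1-90 mg/kg; vehicle controls got 1 mL corn oil. Recorded continuously for 30 min, then at intervals. Result is mean (±SE) percent decrease in […] from post-anesthesia base line over the first hour.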

Rattus norvegicus [4] = test: Hypotensive response for decrease in blood pressure was determined for a dose 0 mg/kg + 1 mL corn oil in rat; assay type: functional; summary of the method: as §2
Rattus norvegicus [5] = test: Hypotensive response for decrease in blood pressure was determined for a dose 10 mg/kg of in rat; assay type: functional; summary of the method: as §2
Rattus norvegicus [6] = test: Hypotensive response for decrease in blood pressure was determined for a dose 90 mg/kg of in rat; assay type: functional; summary of the method: as §2
Rattus norvegicus [7] = test: Hypotensive response for decrease in blood pressure was determined for a dose 1 mg/kg of in rat; assay type: functional; summary of the method: as §2
Rattus norvegicus [8] = test: Hypotensive response for decrease in blood pressure was determined for a dose 15 mg/kg of in rat; assay type: functional; summary of the method: as §2
Rattus norvegicus [9] = test: Hypotensive response for decrease in blood pressure was determined for a dose 25 mg/kg of in rat; assay type: functional; summary of the method: as §2
Rattus norvegicus [10] = test: Hypotensive response for decrease in blood pressure was determined for a dose 3 mg/kg of in rat; assay type: functional; summary of the method: as §2

## [O-]c1n[n+](-c2ccccc2)no1
Rattus norvegicus [1]
  Decrease in blood pressure: 51.7%
Rattus norvegicus [2]
  Decrease in blood pressure: 52.3%

## COc1ccc(-[n+]2noc([O-])n2)cc1
Rattus norvegicus [1]
  Decrease in blood pressure: 22.2%
Rattus norvegicus [2]
  Decrease in blood pressure: 20%

## [O-]c1n[n+](-c2ccc(Cl)c(Cl)c2)no1
Rattus norvegicus [1]
  Decrease in blood pressure: 31.7%
Rattus norvegicus [2]
  Decrease in blood pressure: 30.9%

## [O-]c1n[n+](-c2c(Cl)cccc2Cl)no1
Rattus norvegicus [1]
  Decrease in blood pressure: 11.5%
Rattus norvegicus [2]
  Decrease in blood pressure: 8.3%

## O=[N+]([O-])c1ccc(-[n+]2noc([O-])n2)cc1
Rattus norvegicus [1]
  Decrease in blood pressure: 24.8%
Rattus norvegicus [2]
  Decrease in blood pressure: 23.8%

## [O-]c1n[n+](-c2ccc(Cl)cc2)no1
Rattus norvegicus [1]
  Decrease in blood pressure: 47%
Rattus norvegicus [2]
  Decrease in blood pressure: 47.9%

## Cc1ccc(-[n+]2noc([O-])n2)cc1
Rattus norvegicus [3]
  Decrease in blood pressure: 53%
Rattus norvegicus [1]
  Decrease in blood pressure: 28.5%
Rattus norvegicus [4]
  Decrease in blood pressure: 0%
Rattus norvegicus [5]
  Decrease in blood pressure: 28%
Rattus norvegicus [6]
  Decrease in blood pressure: 75.3%
Rattus norvegicus [7]
  Decrease in blood pressure: 13.9%
Rattus norvegicus [8]
  Decrease in blood pressure: 37.6%
Rattus norvegicus [9]
  Decrease in blood pressure: 48.1%
Rattus norvegicus [10]
  Decrease in blood pressure: 23.5%
Rattus norvegicus [2]
  Decrease in blood pressure: 27.5%
